Converted amounts (≈) assume the structure as drawn. The source made the active and inactive calls. No cut-off for these calls is given here.

The subject of one assay is Proteus vulgaris. As to the kind of experiment: Antibacterial activity against Proteus vulgaris NCTC 4175 strain. The assay is classed as functional.
Details: not given
Molecule `CC(=O)Nc1cc(C(=O)Nc2cc(C(=O)Nc3cc(C(=O)NCCCN(C)C)n(C)c3)c(C)s2)n(C)c1` returned a minimal inhibitory concentration (MIC) of 156 µM (≈ 82.3 µg/mL).

`Cc1sc(NC(=O)c2cc(NC=O)cn2C)cc1C(=O)Nc1cc(C(=O)NCCCN(C)C)n(C)c1` came in with an MIC of 79.6 µM (≈ 40.9 µg/mL).

In the case of `CC(C)CCn1cc(NC(=O)c2cc(NC=O)cn2C)cc1C(=O)Nc1cc(C(=O)NCCCN2CCN(C)CC2)n(C)c1`, the MIC is 140 µM (≈ 85.1 µg/mL).

Regarding `Cn1cc(NC(=O)c2cc(NC(=O)c3cc(NC=O)cn3C)cn2C)cc1C(=O)NCCCN1CCCC1`, the MIC turned out to be 157 µM (≈ 82 µg/mL).

A further assay deals with Aspergillus niger. As to the kind of experiment: Antifungal activity against Aspergillus niger IMI17454 strain. In kind it is functional. The note with it: Aspergillus niger; read-out: MIC.
On to `CC(=O)Nc1cc(C(=O)Nc2cc(C(=O)Nc3cc(C(=O)NCCCN(C)C)n(C)c3)c(C)s2)n(C)c1`, for which the minimum inhibitory concentration (MIC) was found to be 156 µM (≈ 82.3 µg/mL).

For the molecule `Cc1sc(NC(=O)c2cc(NC=O)cn2C)cc1C(=O)Nc1cc(C(=O)NCCCN(C)C)n(C)c1`, the minimal inhibitory concentration (MIC) turned out to be 159 µM (≈ 81.7 µg/mL).

`CC(C)CCn1cc(NC(=O)c2cc(NC=O)cn2C)cc1C(=O)Nc1cc(C(=O)NCCCN2CCN(C)CC2)n(C)c1`: the MIC was found to be 140 µM (≈ 85.1 µg/mL).

`Cn1cc(NC(=O)c2cc(NC(=O)c3cc(NC=O)cn3C)cn2C)cc1C(=O)NCCCN1CCCC1`: the MIC is 157 µM (≈ 82 µg/mL).

A further assay relates to Staphylococcus aureus. Briefly: Antibacterial activity against methicillin-resistant Staphylococcus aureus (MRSA) PHLS M1 strain.
Details: not given
The assay is classed as functional. The gist of the method:
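Read-out is the minimum inhibitory concentration, reported in µM. Amoxycillin is tested alongside as the reference antibiotic.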
As to `CC(=O)Nc1cc(C(=O)Nc2cc(C(=O)Nc3cc(C(=O)NCCCN(C)C)n(C)c3)c(C)s2)n(C)c1`, 156 µM (≈ 82.3 µg/mL) was the least that counted as inhibitory (MIC).

As to `Cc1sc(NC(=O)c2cc(NC=O)cn2C)cc1C(=O)Nc1cc(C(=O)NCCCN(C)C)n(C)c1`, 159 µM (≈ 81.7 µg/mL) was the least that counted as inhibitory (MIC).

In a further assay the test system is Enterococcus faecalis. Briefly: Antibacterial activity against Streptococcus faecalis NCTC 775 strain; na = not active. The assay is classed as functional, organism-based.
Details: not given
As to `CC(=O)Nc1cc(C(=O)Nc2cc(C(=O)Nc3cc(C(=O)NCCCN(C)C)n(C)c3)c(C)s2)n(C)c1`, the MIC result is “inactive”.

As to `Cn1cc(NC(=O)c2cc(NC(=O)c3cc(NC=O)cn3C)cn2C)cc1C(=O)NCCCN1CCCC1`, the MIC result was “inactive”.

Tested on in the next assay: not listed separately
Briefly: Antifungal activity against Candida albicans NCPF 3179 strain; na = not active. The assay is classed as functional.
Details: not given
For `CC(C)CCn1cc(NC(=O)c2cc(NC=O)cn2C)cc1C(=O)Nc1cc(C(=O)NCCCN2CCN(C)CC2)n(C)c1`, the MIC entry is “inactive”.

In a further assay the test system is Staphylococcus aureus. Briefly: Antibacterial activity against MRSA PHLS M1 strain; na = not active. In kind it is functional, organism-based.
Details: not given
Turning to `CC(C)CCn1cc(NC(=O)c2cc(NC=O)cn2C)cc1C(=O)Nc1cc(C(=O)NCCCN2CCN(C)CC2)n(C)c1`, the MIC result is “inactive”.

Regarding `Cn1cc(NC(=O)c2cc(NC(=O)c3cc(NC=O)cn3C)cn2C)cc1C(=O)NCCCN1CCCC1`, the MIC entry was “inactive”.

The test system of a further assay is Escherichia coli. As to the kind of experiment: Antibacterial activity against Escherichia coli NCTC 9001 strain.
Details: not given
In kind it is functional.
On to `CC(=O)Nc1cc(C(=O)Nc2cc(C(=O)Nc3cc(C(=O)NCCCN(C)C)n(C)c3)c(C)s2)n(C)c1`, for which it took 156 µM (≈ 82.3 µg/mL) to inhibit growth (MIC).

`Cc1sc(NC(=O)c2cc(NC=O)cn2C)cc1C(=O)Nc1cc(C(=O)NCCCN(C)C)n(C)c1` had an MIC of 159 µM (≈ 81.7 µg/mL).

`CC(C)CCn1cc(NC(=O)c2cc(NC=O)cn2C)cc1C(=O)Nc1cc(C(=O)NCCCN2CCN(C)CC2)n(C)c1`: inhibition of growth (MIC) required 140 µM (≈ 85.1 µg/mL).

`Cn1cc(NC(=O)c2cc(NC(=O)c3cc(NC=O)cn3C)cn2C)cc1C(=O)NCCCN1CCCC1` had a minimum inhibitory concentration (MIC) of 157 µM (≈ 82 µg/mL).

In another assay the test system is Aspergillus nidulans. Briefly: Antifungal activity against Aspergillus nidulans CABI 0160037 strain. The assay is classed as functional.
Details: not given
In turn, `CC(=O)Nc1cc(C(=O)Nc2cc(C(=O)Nc3cc(C(=O)NCCCN(C)C)n(C)c3)c(C)s2)n(C)c1` had a minimum inhibitory concentration (MIC) of 38.9 µM (≈ 20.5 µg/mL).

As to `Cc1sc(NC(=O)c2cc(NC=O)cn2C)cc1C(=O)Nc1cc(C(=O)NCCCN(C)C)n(C)c1`, the lowest concentration to inhibit growth (MIC) was 159 µM (≈ 81.7 µg/mL).

Turning to `CC(C)CCn1cc(NC(=O)c2cc(NC=O)cn2C)cc1C(=O)Nc1cc(C(=O)NCCCN2CCN(C)CC2)n(C)c1`, 69.3 µM (≈ 42.1 µg/mL) was the least that counted as inhibitory (MIC).

As for `Cn1cc(NC(=O)c2cc(NC(=O)c3cc(NC=O)cn3C)cn2C)cc1C(=O)NCCCN1CCCC1`, 157 µM (≈ 82 µg/mL) was the least that counted as inhibitory (MIC).

In another assay the test system is Mycolicibacterium fortuitum. Briefly: Antibacterial activity against Mycobacterium fortuitum NCTC 10394 strain. The assay is classed as functional.
Details: not given
On to `CC(=O)Nc1cc(C(=O)Nc2cc(C(=O)Nc3cc(C(=O)NCCCN(C)C)n(C)c3)c(C)s2)n(C)c1`, for which the MIC came out at 38.9 µM (≈ 20.5 µg/mL).

The molecule `Cc1sc(NC(=O)c2cc(NC=O)cn2C)cc1C(=O)Nc1cc(C(=O)NCCCN(C)C)n(C)c1` came in with a minimum inhibitory concentration (MIC) of 159 µM (≈ 81.7 µg/mL).

The molecule `CC(C)CCn1cc(NC(=O)c2cc(NC=O)cn2C)cc1C(=O)Nc1cc(C(=O)NCCCN2CCN(C)CC2)n(C)c1` came in with a minimum inhibitory concentration (MIC) of 69.3 µM (≈ 42.1 µg/mL).

The molecule `Cn1cc(NC(=O)c2cc(NC(=O)c3cc(NC=O)cn3C)cn2C)cc1C(=O)NCCCN1CCCC1` registered a minimal inhibitory concentration (MIC) of 78.5 µM (≈ 41 µg/mL).

Tested on in another assay: not listed separately
Briefly: Antibacterial activity against Enterobacter cloacae NCTC 10005 strain. The assay is classed as functional.
Details: not given
`CC(=O)Nc1cc(C(=O)Nc2cc(C(=O)Nc3cc(C(=O)NCCCN(C)C)n(C)c3)c(C)s2)n(C)c1` returned an MIC of 156 µM (≈ 82.3 µg/mL).

`Cc1sc(NC(=O)c2cc(NC=O)cn2C)cc1C(=O)Nc1cc(C(=O)NCCCN(C)C)n(C)c1` yielded a minimal inhibitory concentration (MIC) of 159 µM (≈ 81.7 µg/mL).

Molecule `CC(C)CCn1cc(NC(=O)c2cc(NC=O)cn2C)cc1C(=O)Nc1cc(C(=O)NCCCN2CCN(C)CC2)n(C)c1` came in with a minimal inhibitory concentration (MIC) of 140 µM (≈ 85.1 µg/mL).

`Cn1cc(NC(=O)c2cc(NC(=O)c3cc(NC=O)cn3C)cn2C)cc1C(=O)NCCCN1CCCC1` yielded an MIC of 157 µM (≈ 82 µg/mL).

A further assay has as its system Enterococcus faecalis. As to the kind of experiment: Antibacterial activity against Streptococcus faecalis NCTC 775 strain. In kind it is functional.
Details: not given
In the case of `Cc1sc(NC(=O)c2cc(NC=O)cn2C)cc1C(=O)Nc1cc(C(=O)NCCCN(C)C)n(C)c1`, the minimum inhibitory concentration (MIC) is 79.6 µM (≈ 40.9 µg/mL).

`CC(C)CCn1cc(NC(=O)c2cc(NC=O)cn2C)cc1C(=O)Nc1cc(C(=O)NCCCN2CCN(C)CC2)n(C)c1` showed a minimal inhibitory concentration (MIC) of 69.3 µM (≈ 42.1 µg/mL).

A further assay has as its system Candida albicans. Briefly: Antifungal activity against Candida albicans NCPF 3179 strain. The assay is classed as functional. The note with it: Candida albicans; read-out: MIC.
As to `CC(=O)Nc1cc(C(=O)Nc2cc(C(=O)Nc3cc(C(=O)NCCCN(C)C)n(C)c3)c(C)s2)n(C)c1`, the minimal inhibitory concentration (MIC) stood at 156 µM (≈ 82.3 µg/mL).

Take `Cc1sc(NC(=O)c2cc(NC=O)cn2C)cc1C(=O)Nc1cc(C(=O)NCCCN(C)C)n(C)c1`: the MIC is 159 µM (≈ 81.7 µg/mL).

Consider `Cn1cc(NC(=O)c2cc(NC(=O)c3cc(NC=O)cn3C)cn2C)cc1C(=O)NCCCN1CCCC1`, for which the MIC was determined as 157 µM (≈ 82 µg/mL).

The test system of a further assay is Klebsiella aerogenes. Briefly: Antibacterial activity against Klebsiella aerogenes WRL CN 345 strain. In kind it is functional, WRL CN 375. The note with it: Klebsiella aerogenes, WRL CN 375; read-out: MIC.
Turning to `CC(=O)Nc1cc(C(=O)Nc2cc(C(=O)Nc3cc(C(=O)NCCCN(C)C)n(C)c3)c(C)s2)n(C)c1`, the MIC came out at 156 µM (≈ 82.3 µg/mL).

As to `Cc1sc(NC(=O)c2cc(NC=O)cn2C)cc1C(=O)Nc1cc(C(=O)NCCCN(C)C)n(C)c1`, the minimum inhibitory concentration (MIC) was found to be 159 µM (≈ 81.7 µg/mL).

With `CC(C)CCn1cc(NC(=O)c2cc(NC=O)cn2C)cc1C(=O)Nc1cc(C(=O)NCCCN2CCN(C)CC2)n(C)c1`, the MIC turned out to be 140 µM (≈ 85.1 µg/mL).

Turning to `Cn1cc(NC(=O)c2cc(NC(=O)c3cc(NC=O)cn3C)cn2C)cc1C(=O)NCCCN1CCCC1`, the minimal inhibitory concentration (MIC) amounted to 157 µM (≈ 82 µg/mL).

Another assay deals with Staphylococcus aureus. As to the kind of experiment: Antibacterial activity against Staphylococcus aureus NCTC 6571 strain. The assay is classed as functional.
Details: not given
`CC(=O)Nc1cc(C(=O)Nc2cc(C(=O)Nc3cc(C(=O)NCCCN(C)C)n(C)c3)c(C)s2)n(C)c1`: the MIC is 78.5 µM (≈ 41.4 µg/mL).

In the case of `Cc1sc(NC(=O)c2cc(NC=O)cn2C)cc1C(=O)Nc1cc(C(=O)NCCCN(C)C)n(C)c1`, the lowest concentration to inhibit growth (MIC) was 39.8 µM (≈ 20.4 µg/mL).

`CC(C)CCn1cc(NC(=O)c2cc(NC=O)cn2C)cc1C(=O)Nc1cc(C(=O)NCCCN2CCN(C)CC2)n(C)c1` showed an MIC of 140 µM (≈ 85.1 µg/mL).

As to `Cn1cc(NC(=O)c2cc(NC(=O)c3cc(NC=O)cn3C)cn2C)cc1C(=O)NCCCN1CCCC1`, it took 1200 µM (≈ 627 µg/mL) to inhibit growth (MIC).

By MIC is commonly meant the lowest concentration found to suppress growth.

These data come from ChEMBL document CHEMBL1137088, “Distamycin analogues with enhanced lipophilicity: synthesis and antimicrobial activity” (2004).
